Reference: ChEMBL document CHEMBL1926536, “Synthesis, molecular modeling studies and biological evaluation of fluorine substituted analogs of GW 501516” (Bioorg Med Chem, 2011)

Assays:
[1] = target: T1, Peroxisome proliferator-activated receptor alpha (Homo sapiens, UniProt Q07869); experiment: Agonist activity at human PPARalpha ligand binding domain expressed in COS-1 cells co-transfected with Gal4 after 24 hrs by luciferase reporter gene assay; assay type: cell-based
T1 sequence (Q07869 whole entry): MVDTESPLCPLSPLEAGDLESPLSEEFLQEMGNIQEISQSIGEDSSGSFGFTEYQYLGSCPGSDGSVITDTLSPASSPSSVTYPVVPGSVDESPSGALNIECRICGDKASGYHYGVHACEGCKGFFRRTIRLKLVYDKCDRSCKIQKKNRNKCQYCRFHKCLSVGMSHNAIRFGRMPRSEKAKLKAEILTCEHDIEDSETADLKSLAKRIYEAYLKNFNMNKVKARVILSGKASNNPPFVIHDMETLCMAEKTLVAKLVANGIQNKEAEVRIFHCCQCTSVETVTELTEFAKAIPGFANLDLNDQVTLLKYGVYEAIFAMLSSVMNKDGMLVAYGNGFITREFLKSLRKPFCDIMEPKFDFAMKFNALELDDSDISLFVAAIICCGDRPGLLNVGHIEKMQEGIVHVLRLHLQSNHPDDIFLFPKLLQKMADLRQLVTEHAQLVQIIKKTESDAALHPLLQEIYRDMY

[2] = target: T2, Peroxisome proliferator-activated receptor delta (Homo sapiens, UniProt Q03181); experiment: Agonist activity at human PPARdelta ligand binding domain expressed in COS-1 cells after 24 hrs by luciferase reporter gene-based luminometric analysis; assay type: cell-based
T2 sequence (Q03181 whole entry): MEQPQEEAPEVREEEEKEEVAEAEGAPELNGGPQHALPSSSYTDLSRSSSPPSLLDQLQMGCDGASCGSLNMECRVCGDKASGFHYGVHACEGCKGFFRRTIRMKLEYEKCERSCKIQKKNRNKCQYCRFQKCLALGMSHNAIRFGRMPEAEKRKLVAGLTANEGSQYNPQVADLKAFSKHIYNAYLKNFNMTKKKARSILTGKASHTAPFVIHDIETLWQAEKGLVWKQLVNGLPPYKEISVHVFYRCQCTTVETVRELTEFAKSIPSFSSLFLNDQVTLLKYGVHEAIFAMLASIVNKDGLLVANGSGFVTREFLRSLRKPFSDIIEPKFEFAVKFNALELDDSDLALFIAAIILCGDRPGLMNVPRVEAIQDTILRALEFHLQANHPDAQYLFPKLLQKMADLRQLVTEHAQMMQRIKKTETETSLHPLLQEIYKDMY

[3] = target: T3, Peroxisome proliferator-activated receptor gamma (Homo sapiens, UniProt P37231); assay type: cell-based, COS-1
T3 sequence (P37231 whole entry): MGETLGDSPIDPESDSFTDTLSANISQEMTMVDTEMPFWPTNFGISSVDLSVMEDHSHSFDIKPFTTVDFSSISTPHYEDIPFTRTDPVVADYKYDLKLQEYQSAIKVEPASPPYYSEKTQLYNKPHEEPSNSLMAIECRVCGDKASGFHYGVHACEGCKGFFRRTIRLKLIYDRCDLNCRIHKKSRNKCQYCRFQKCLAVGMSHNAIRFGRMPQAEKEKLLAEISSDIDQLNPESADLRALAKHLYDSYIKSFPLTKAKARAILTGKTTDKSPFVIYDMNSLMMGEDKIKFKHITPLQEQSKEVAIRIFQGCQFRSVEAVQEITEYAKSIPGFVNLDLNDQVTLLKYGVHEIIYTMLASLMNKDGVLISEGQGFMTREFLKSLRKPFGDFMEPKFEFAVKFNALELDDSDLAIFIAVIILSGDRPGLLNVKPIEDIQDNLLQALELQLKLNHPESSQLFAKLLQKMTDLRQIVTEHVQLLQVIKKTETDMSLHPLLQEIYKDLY

[4] = Induction of [14C]oleic acid oxidation in a human myotubes after 4 days by beta liquid scintillation counting; assay type: functional
Method in brief: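 Satellite cells from human abdominal muscle biopsies of healthy donors, differentiated to myotubes for 7 days in DMEM (5.5 mM glucose) with 2% FCS and 25 pM insulin. Then [1-14C]oleic acid (1 µCi/mL, 100 µM) in DPBS with 10 mM HEPES and 1 mM L-carnitine, 4 h at 37 °C. Trapped CO2 counted by scintillation, normalized to protein. EC50 from three independent experiments in quadruplicate, mean ± SD.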

Row | Structure (SMILES) | EC50 [1] [nM] | EC50 [2] [nM] | EC50 [3] [nM] | EC50 [4] [nM]
1 | CC/C=C\C/C=C\C/C=C\C/C=C\CC/C=C/C=C/C(=O)O | 32 | > 1000 | > 1000 | 
2 | CCc1cc(SCc2sc(-c3ccc(C(F)(F)F)cc3)nc2C)ccc1OC(F)C(=O)O (racemic) | 710 | 290 | > 1000 | 5
3 | Cc1cc(SCc2sc(-c3ccc(C(F)(F)F)cc3)nc2C)ccc1OCC(=O)O [GW501516] |  |  |  | 0.03
4 | CN(CCOc1ccc(CC2SC(=O)NC2=O)cc1)c1ccccn1 (configuration not stated) [ROSIGLITAZONE] |  |  |  | > 1000

The next lines start with the values.

Row | EC50 [1] [nM] | EC50 [2] [nM] | EC50 [3] [nM] | EC50 [4] [nM] | Structure (SMILES)
5 | 560 | 55 | > 1000 | 3.7 | Cc1cc(SCc2sc(-c3ccc(C(F)(F)F)cc3)nc2C)ccc1OC(F)C(=O)O (racemic)
6 | 735 | 580 | > 1000 | 31.4 | Cc1nc(-c2ccc(C(F)(F)F)cc2)sc1CSc1ccc(OC(F)C(=O)O)c(C(C)C)c1 (racemic)
